≈ marks a conversion by molar mass, not a printed value. Peptide text beside a SMILES is read from it.
Experiments:
Bacillus subtilis = assay: Antibacterial activity against Bacillus subtilis NBRC 3513 after overnight incubation by microplate dilution method; format: functional
Outline: (§1)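 MIC read by microplate broth dilution with an inoculum of 10^6 organisms per ml of medium. Each peptide was tested 7–10 times.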

Priestia megaterium = assay: Antibacterial activity against Bacillus megaterium ATCC 19213 after overnight incubation by microplate dilution method; format: functional; outline: as §1
[1] = tested on: Staphylococcus epidermidis; assay: Antibacterial activity against Staphylococcus epidermidis NBRC 12933 after overnight incubation by microplate dilution method; format: functional; outline: as §1
Staphylococcus aureus = assay: Antibacterial activity against Staphylococcus aureus NBRC 12732 after overnight incubation by microplate dilution method; format: functional; outline: as §1
Pseudomonas aeruginosa = assay: Antibacterial activity against Pseudomonas aeruginosa NBRC 3080 after overnight incubation by microplate dilution method; format: functional; outline: as §1
Escherichia coli = assay: Antibacterial activity against Escherichia coli NBRC 12734 after overnight incubation by microplate dilution method; format: functional; outline: as §1
[2] = Hemolytic activity against sheep RBC at 20 to 100 uM after 30 mins by spectrophotometry; format: ADME, cell-based, Ovis aries; conditions: erythrocyte, 0.5 h
Outline: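 Sheep erythrocytes were exposed to a range of peptide concentrations to build hemolysis (%) dose–response curves. The experiment was run three times per peptide.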

| Compound | MIC (Bacillus subtilis) [µg/mL] | MIC (Priestia megaterium) [µg/mL] | MIC [1] [µg/mL] | MIC (Staphylococcus aureus) [µg/mL] | MIC (Pseudomonas aeruginosa) [µg/mL] | MIC (Escherichia coli) [µg/mL] | Activity [2] |
| --- | --- | --- | --- | --- | --- | --- | --- |
| CC(C)C[C@@H]1NC(=O)[C@H](CCCN)NC(=O)[C@H](C(C)C)NC(=O)[C@@H]2C[C@@H](N)CN2C(=O)[C@@H](Cc2ccccc2)NC(=O)[C@H](CC(C)C)NC(=O)[C@H](CCCN)NC(=O)[C@H](C(C)C)NC(=O)[C@@H]2CCCN2C(=O)[C@@H](Cc2ccccc2)NC1=O | 6.25 (≈ 5.4 µM) | 6.25 (≈ 5.4 µM) | 6.25 (≈ 5.4 µM) | 12.5 (≈ 10.8 µM) | 50 (≈ 43.2 µM) | 25 (≈ 21.6 µM) | Toxic |
| CC(C)C[C@@H]1NC(=O)[C@H](CCCN)NC(=O)[C@H](C(C)C)NC(=O)[C@@H]2CCCN2C(=O)[C@@H](Cc2ccccc2)NC(=O)[C@H](CC(C)C)NC(=O)[C@H](CCCN)NC(=O)[C@H](C(C)C)NC(=O)[C@@H]2CCCN2C(=O)[C@@H](Cc2ccccc2)NC1=O [GRAMICIDIN S] (HELM PEPTIDE1{L.[dF].P.V.[Orn].L.[dF].P.V.[Orn]}$PEPTIDE1,PEPTIDE1,1:R1-10:R2$$$V2.0) | 3.13 (≈ 2.74 µM) | 3.13 (≈ 2.74 µM) | 3.13 (≈ 2.74 µM) | 3.13 (≈ 2.74 µM) | 25 (≈ 21.9 µM) | 25 (≈ 21.9 µM) |  |
| CC(C)C[C@@H]1NC(=O)[C@H](CCCN)NC(=O)[C@H](C(C)C)NC(=O)[C@@H]2C[C@H](N)CN2C(=O)[C@@H](Cc2ccccc2)NC(=O)[C@H](CC(C)C)NC(=O)[C@H](CCCN)NC(=O)[C@H](C(C)C)NC(=O)[C@@H]2CCCN2C(=O)[C@@H](Cc2ccccc2)NC1=O | 6.25 (≈ 5.4 µM) | 6.25 (≈ 5.4 µM) | 6.25 (≈ 5.4 µM) | 12.5 (≈ 10.8 µM) | 50 (≈ 43.2 µM) | 25 (≈ 21.6 µM) | Toxic |
| CCCCCCCC(=O)N[C@H]1C[C@H]2C(=O)N[C@@H](C(C)C)C(=O)N[C@@H](CCCN)C(=O)N[C@@H](CC(C)C)C(=O)N[C@H](Cc3ccccc3)C(=O)N3CCC[C@H]3C(=O)N[C@@H](C(C)C)C(=O)N[C@@H](CCCN)C(=O)N[C@@H](CC(C)C)C(=O)N[C@H](Cc3ccccc3)C(=O)N2C1 | 12.5 (≈ 9.75 µM) | 6.25 (≈ 4.87 µM) | 6.25 (≈ 4.87 µM) | 6.25 (≈ 4.87 µM) | 50 (≈ 39 µM) | 50 (≈ 39 µM) | Toxic |

From ChEMBL document CHEMBL1933037, “Fatty acyl-gramicidin S derivatives with both high antibiotic activity and low hemolytic activity” (Bioorg Med Chem Lett, 2012)
